In article PMC5815829 (Journal of the American Chemical Society, 2017):
“Also recorded” adds a separate entry of the source. Read-outs that look alike come from different tables or passages of the source.

Experiments:
[1] = tested on: truly truncated H6:GFP: loop:s11; assay: Spontaneous dark reassembly with s11; assay type: binding; conditions: 4 μM protein, 20 μM s11, dark
Method in brief: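 Truncated protein made from intact GFP carrying a sacrificial loop: loop cut by proteolysis, then strand 11 stripped off in 6M Guanidinium-HCl. Protein separated from s11 peptide by size exclusion, refolded by rapid dilution into non-denaturing buffer, then thermally relaxed. 4 µM protein mixed with 20 µM s11 peptide without irradiation. Reassembly followed over time; second-order k reported in M-1s-1.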

H6:GFP: loop:s11 = conditions: His-tag retained, cited from earlier work
H6:GFP: loop:s11•s11 = conditions: excess replacement peptide s11^222Q; cited from earlier work
s10• H6:GFP: loop:s11 = assay: Displacement of bound s10 by excess s11; assay type: binding; conditions: excess s11 added to isolated complex; data not shown
H6:s10:loop:GFP = conditions: cited from earlier work
s10• H6:s10:loop:GFP = conditions: dark; cited from earlier work

Row | Sequence | rate constant k of spontaneous reassembly with s11 in the dark [1] | binding of s11 in the dark (H6:GFP: loop:s11; listed as native peptide) | binding of s11 in the dark (H6:GFP: loop:s11) | spontaneous off-rate of strand 11 (H6:GFP: loop:s11•s11) | displacement of bound s10 (s10• H6:GFP: loop:s11) | reassembly with s10 in the dark (H6:s10:loop:GFP) | spontaneous off-rate of strand 10 (s10• H6:s10:loop:GFP)
1 | HMVLLEFVTAA [s11] | 1.2 × 10^0 M^−1 s^−1 | unable to displace the H6 slotted into this groove until it is vacated following light activation | unable to bind s11 in the dark; also recorded: does not rebind added synthetic strand 11 (s11) spontaneously in the dark | effectively zero | able to displace the bound s10, and light accelerates this process |  | 
2 | NHYLSTQSVLS [s10] |  |  |  |  |  | readily reassembles | very slow
